Measured values as given in ChEMBL document CHEMBL1134408, “Antitumor agents. 207. Design, synthesis, and biological testing of 4beta-anilino-2-fluoro-4'-demethylpodophyllotoxin analogues as cytotoxic and antiviral agents” (2001).
In brackets after ≈: the same amount, converted by molar mass.

Tests used:
[1] = % inhibition against KB cells (nasopharyngeal carcinoma) at 0.04 ug/mL; assay type: functional; conditions: Homo sapiens
HEL = assay: Inhibitory activity against HEL cells; assay type: functional; conditions: Homo sapiens, read-out: ED50 (the source's name)
How it was run: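 Human embryonic lung fibroblasts in MEM/10% FBS, 6% CO2, seeded at 50 000 cells/mL with a drug dilution series. Exposure 15 days; viability and cell counts by trypan blue. ED50 (50% growth reduction versus untreated cells) interpolated from dose–response data.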

A549 [2] = assay: % inhibition against A549 cells (lung cancer) at 0.4 ug/mL; assay type: functional; conditions: Homo sapiens
CAKI-1 [3] = assay: % inhibition against CAKI-1 cells(renal carcinoma) at 4 ug/mL.; assay type: functional; conditions: Homo sapiens
CAKI-1 [4] = assay: % inhibition against CAKI-1 cells(renal carcinoma) at 0.4 ug/mL.; assay type: functional; conditions: Homo sapiens
[5] = GI values against KB cells (nasopharyngeal carcinoma); assay type: functional; conditions: Homo sapiens
CAKI-1 [6] = assay: % inhibition against CAKI-1 cells(renal carcinoma) at 0.04 ug/mL.; assay type: functional; conditions: Homo sapiens
MCF7 [7] = assay: % inhibition against MCF-7 cells (breast cancer) at 4 ug/mL; assay type: functional; conditions: Homo sapiens
Human betaherpesvirus 5 = assay: Inhibitory activity against human cytomegalovirus (HCMV); assay type: functional; conditions: for IC50: read-out: ID50 (the source's name)
How it was run: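 Confluent HEL fibroblasts infected with Towne strain CMV at 1–2 PFU/cell, with or without a drug dilution series. Antiviral effect read either as extracellular virus yield (day-6 supernatant titred by plaque assay on HEL, counted at 2 weeks) or as viral DNA by 32P-CMV-probe dot hybridization with scintillation counting of dots.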

MCF7 [8] = assay: % inhibition against MCF-7 cells (breast cancer) at 0.04 ug/mL; assay type: functional; conditions: Homo sapiens
A549 [9] = assay: GI values against A549 cells (lung cancer); assay type: functional; conditions: Homo sapiens
A549 [10] = assay: % inhibition against A549 cells (lung cancer) at 0.04 ug/mL; assay type: functional; conditions: Homo sapiens
[11] = % inhibition against KB cells (nasopharyngeal carcinoma) at 0.4 ug/mL; assay type: functional; conditions: Homo sapiens
A549 [12] = assay: % inhibition against A549 cells (lung cancer) at 4 ug/mL; assay type: functional; conditions: Homo sapiens
[13] = % inhibition against KB cells (nasopharyngeal carcinoma) at 4 ug/mL; assay type: functional; conditions: Homo sapiens
MCF7 [14] = assay: % inhibition against MCF-7 cells (breast cancer) at 0.4 ug/mL; assay type: functional; conditions: Homo sapiens
[15] = Selectivity index (ED50/ID50) value of the compound; assay type: functional
How it was run: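 Ratio of ED50 for growing HEL cells (15-day trypan blue count) to ID50 against Towne strain CMV in HEL fibroblasts.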

CAKI-1 [16] = assay: GI values against CAKI-1 cells(renal carcinoma); assay type: functional; conditions: Homo sapiens
Human alphaherpesvirus 1 [17] = assay: Minimum inhibitory concentration against herpesvirus simplex 1; assay type: functional
How it was run: (§1)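 Plaque elimination in pre-formed confluent Vero monolayers, HSV-1 strain KOS or HSV-2 strain 186, ~100 PFU inoculum for 30 min. Overlay medium had 0.5% calf serum, 1% carboxymethylcellulose and drug dilutions. Crystal violet fix/stain at 2 days; macroscopic plaques scored. ED100 = dilution fully eliminating plaques without monolayer toxicity. MIC = lowest dilution reducing plaque size/number. Repeated at least twice.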

Human alphaherpesvirus 2 [18] = assay: Minimum inhibitory concentration against herpesvirus simplex 2; assay type: functional; how it was run: as §1
Human alphaherpesvirus 1 [19] = assay: Effective dose required to inhibit 100% against herpesvirus simplex 1; assay type: functional; how it was run: as §1
Vero [20] = assay: Minimum inhibitory concentration for cell growth inhibition (Herpesvirus activity); assay type: functional; conditions: Chlorocebus sabaeus
How it was run: (§2)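 Cells seeded at 50 000 cells/mL with a drug dilution series, exposed 2 days; cell number by sulforhodamine B staining. ED25 interpolated from dose–response as the concentration cutting absorbency by 25%. MIC = lowest dilution giving detectable growth inhibition. Triplicate wells; absorbency within 5%, ED25 within 30% across independent tests.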

Human alphaherpesvirus 2 [21] = assay: Effective dose required to inhibit 100% against herpesvirus simplex 2; assay type: functional; how it was run: as §1
Vero [22] = assay: Effective dose required to inhibit 25% of cell growth (Herpesvirus activity); assay type: functional, Chlorocebus sabaeus; how it was run: as §2

In the case of `COc1cc([C@@H]2c3cc4c(cc3[C@@H](Nc3ccc(F)cc3)[C@H]3COC(=O)[C@]23F)OCO4)cc(OC)c1O`, the inhibition at 0.04 µg/mL [1] is reported as 7.5%, the EC50 (HEL) is reported as 6.1 µM and the inhibition at 0.4 µg/mL (A549 [2]) is reported as 26.2%. For the same compound, the inhibition at 4 µg/mL (CAKI-1 [3]) was 44.3%, the inhibition at 0.4 µg/mL (CAKI-1 [4]) was 15.3% and the GI50 [5] was 2 µM. The inhibition at 0.04 µg/mL (CAKI-1 [6]) was 10.3%, the inhibition at 4 µg/mL (MCF7 [7]) was 61.2% and the ID90 (Human betaherpesvirus 5) was 4.47 µM. For the same compound, the IC50 (Human betaherpesvirus 5) was 0.97 µM, the inhibition at 0.04 µg/mL (MCF7 [8]) was 13.2% and the GI50 (A549 [9]) was 2 µM. For the same compound, the inhibition at 0.04 µg/mL (A549 [10]) was 16.1%, the inhibition at 0.4 µg/mL [11] was 10.1% and the inhibition at 4 µg/mL (A549 [12]) was 61.4%. For the same compound, the inhibition at 4 µg/mL [13] was 70.9%, the inhibition at 0.4 µg/mL (MCF7 [14]) was 20% and the SI [15] was 6.2. The GI50 (CAKI-1 [16]) was > 10 µM.

For `COc1cc([C@@H]2c3cc4c(cc3[C@@H](Nc3ccc([N+](=O)[O-])cc3)[C@H]3COC(=O)[C@]23F)OCO4)cc(OC)c1O`, the inhibition at 0.04 µg/mL [1] was 0%, the EC50 (HEL) was 6.09 µM and the inhibition at 0.4 µg/mL (A549 [2]) was 6.5%. For the same compound, the inhibition at 4 µg/mL (CAKI-1 [3]) was 21.9%, the inhibition at 0.4 µg/mL (CAKI-1 [4]) was 2.6% and the GI50 [5] was > 10 µM. It also gave an inhibition at 0.04 µg/mL (CAKI-1 [6]) of 0.8%, an inhibition at 4 µg/mL (MCF7 [7]) of 42.1% and an ID90 (Human betaherpesvirus 5) of 4.6 µM. The IC50 (Human betaherpesvirus 5) was 1.45 µM, the inhibition at 0.04 µg/mL (MCF7 [8]) was 0.9% and the GI50 (A549 [9]) was 3.98 µM. For the same compound, the inhibition at 0.04 µg/mL (A549 [10]) was 0%, the inhibition at 0.4 µg/mL [11] was 3.8% and the inhibition at 4 µg/mL (A549 [12]) was 51.8%. The inhibition at 4 µg/mL [13] was 41.6%, the inhibition at 0.4 µg/mL (MCF7 [14]) was 7.3% and the SI [15] was 4.2. For the same compound, the GI50 (CAKI-1 [16]) was > 10 µM.

Work on `COc1cc([C@@H]2c3cc4c(cc3[C@H](O[Si](C)(C)C(C)(C)C)[C@H]3COC(=O)[C@H]23)OCO4)cc(OC)c1OC` yielded an MIC (Human alphaherpesvirus 1 [17]) of 1 µM (≈ 0.529 µg/mL), an MIC (Human alphaherpesvirus 2 [18]) of 0.1 µM (≈ 0.0529 µg/mL) and an ED100 (Human alphaherpesvirus 1 [19]) of 10 µM. For the same compound, the MIC (Vero [20]) was 3 µM (≈ 1.59 µg/mL), the ED100 (Human alphaherpesvirus 2 [21]) was 1000 nM and the ED25 (Vero [22]) was 6 µM.

With `COc1cc([C@@H]2c3cc4c(cc3[C@H](O)[C@H]3COC(=O)[C@]23F)OCO4)cc(OC)c1OC` the MIC (Human alphaherpesvirus 1 [17]) was 1 µM (≈ 0.432 µg/mL), the inhibition at 0.04 µg/mL [1] was 53.3% and the MIC (Human alphaherpesvirus 2 [18]) was 0.1 µM (≈ 0.0432 µg/mL). For the same compound, the inhibition at 0.4 µg/mL (A549 [2]) was 69.6%, the inhibition at 4 µg/mL (CAKI-1 [3]) was 40.5% and the ED100 (Human alphaherpesvirus 1 [19]) was 10 µM. It also gave an inhibition at 0.4 µg/mL (CAKI-1 [4]) of 39.7%, a GI50 [5] of 0.0316 µM and an inhibition at 0.04 µg/mL (CAKI-1 [6]) of 18.1%. The MIC (Vero [20]) was 0.8 µM (≈ 0.346 µg/mL), the inhibition at 4 µg/mL (MCF7 [7]) was 51% and the ID90 (Human betaherpesvirus 5) was >5 µM. For the same compound, the IC50 (Human betaherpesvirus 5) was > 5 µM, the inhibition at 0.04 µg/mL (MCF7 [8]) was 34.2% and the GI50 (A549 [9]) was 3.98 µM. For the same compound, the inhibition at 0.04 µg/mL (A549 [10]) was 59.4%, the inhibition at 0.4 µg/mL [11] was 72% and the ED100 (Human alphaherpesvirus 2 [21]) was 1000 nM. The inhibition at 4 µg/mL (A549 [12]) was 73.1%, the inhibition at 4 µg/mL [13] was 87.4% and the inhibition at 0.4 µg/mL (MCF7 [14]) was 48%. The ED25 (Vero [22]) was 1 µM and the GI50 (CAKI-1 [16]) was > 10 µM.

Compound `COc1cc([C@@H]2c3cc4c(cc3[C@@H](Nc3ccc(N)cc3)[C@H]3COC(=O)[C@]23F)OCO4)cc(OC)c1O` has an inhibition at 0.04 µg/mL [1] of 0%, an EC50 (HEL) of 7.5 µM and an inhibition at 0.4 µg/mL (A549 [2]) of 7.7%. The inhibition at 4 µg/mL (CAKI-1 [3]) was 38%, the inhibition at 0.4 µg/mL (CAKI-1 [4]) was 2.5% and the GI50 [5] was 3.98 µM. For the same compound, the inhibition at 0.04 µg/mL (CAKI-1 [6]) was 0%, the inhibition at 4 µg/mL (MCF7 [7]) was 48.1% and the ID90 (Human betaherpesvirus 5) was 5.02 µM. For the same compound, the IC50 (Human betaherpesvirus 5) was 2.54 µM, the inhibition at 0.04 µg/mL (MCF7 [8]) was 0% and the GI50 (A549 [9]) was 3.98 µM. For the same compound, the inhibition at 0.04 µg/mL (A549 [10]) was 0%, the inhibition at 0.4 µg/mL [11] was 7.5% and the inhibition at 4 µg/mL (A549 [12]) was 51%. It also gave an inhibition at 4 µg/mL [13] of 61.5%, an inhibition at 0.4 µg/mL (MCF7 [14]) of 5.8% and an SI [15] of 3. The GI50 (CAKI-1 [16]) was > 10 µM.

Compound `COc1cc([C@@H]2c3cc4c(cc3[C@@H](Nc3ccc(C#N)cc3)[C@H]3COC(=O)[C@H]23)OCO4)cc(OC)c1O` has an IC50 (Human betaherpesvirus 5) of 0.62 µM.

Compound `COc1cc([C@@H]2c3cc4c(cc3[C@@H](O)[C@H]3COC(=O)[C@]23F)OCO4)cc(OC)c1O` has an inhibition at 0.04 µg/mL [1] of 0%, an EC50 (HEL) of 8.2 µM and an inhibition at 0.4 µg/mL (A549 [2]) of 34.3%. For the same compound, the inhibition at 4 µg/mL (CAKI-1 [3]) was 39%, the inhibition at 0.4 µg/mL (CAKI-1 [4]) was 10.6% and the inhibition at 0.04 µg/mL (CAKI-1 [6]) was 0%. For the same compound, the inhibition at 4 µg/mL (MCF7 [7]) was 53.8%, the ID90 (Human betaherpesvirus 5) was >5 µM and the IC50 (Human betaherpesvirus 5) was > 5 µM. For the same compound, the inhibition at 0.04 µg/mL (MCF7 [8]) was 0%, the inhibition at 0.04 µg/mL (A549 [10]) was 0% and the inhibition at 0.4 µg/mL [11] was 25.6%. The inhibition at 4 µg/mL (A549 [12]) was 78.1%, the inhibition at 4 µg/mL [13] was 64% and the inhibition at 0.4 µg/mL (MCF7 [14]) was 21.8%. The SI [15] was < 1.6.

In the case of `COc1cc([C@@H]2c3cc4c(cc3[C@@H](Nc3ccc(F)cc3)[C@H]3COC(=O)[C@H]23)OCO4)cc(OC)c1O`, the GI50 [5] is reported as 0.251 µM, the IC50 (Human betaherpesvirus 5) is reported as 0.65 µM and the GI50 (A549 [9]) is reported as 0.251 µM. For the same compound, the GI50 (CAKI-1 [16]) was 0.316 µM.
